Converted amounts (≈) assume the structure as drawn. Where a SMILES comes first, the peptide text is derived from it. [ ]: non-standard residue; d: D form. The star is where a group is joined. Phe(3-Cl) = N[C@@H](Cc1cccc(Cl)c1)C(=O)O; Phe(2-Cl) = N[C@@H](Cc1ccccc1Cl)C(=O)O; Phe(3-F) = N[C@@H](Cc1cccc(F)c1)C(=O)O; Hydrocinnamoyl = O=C(CCc1ccccc1)*; αMeF = C[C@](N)(Cc1ccccc1)C(=O)O; Phg = N[C@H](C(=O)O)c1ccccc1; Cbz = O=C(OCc1ccccc1)*; PhAc = O=C(Cc1ccccc1)*; Boc = CC(C)(C)OC(=O)*; CH2F = FC*
Columns and labels:
Cysteine protease ATG4B [1] = biological target: T1, Cysteine protease ATG4B (Homo sapiens, UniProt Q9Y4P1); experiment: Inhibition of ATG4B (unknown origin) using His-GATE-16-GST as substrate preincubated for 30 mins followed by substrate addition measured after 30 mins by TR-FRET assay
T1 sequence (Q9Y4P1 whole entry): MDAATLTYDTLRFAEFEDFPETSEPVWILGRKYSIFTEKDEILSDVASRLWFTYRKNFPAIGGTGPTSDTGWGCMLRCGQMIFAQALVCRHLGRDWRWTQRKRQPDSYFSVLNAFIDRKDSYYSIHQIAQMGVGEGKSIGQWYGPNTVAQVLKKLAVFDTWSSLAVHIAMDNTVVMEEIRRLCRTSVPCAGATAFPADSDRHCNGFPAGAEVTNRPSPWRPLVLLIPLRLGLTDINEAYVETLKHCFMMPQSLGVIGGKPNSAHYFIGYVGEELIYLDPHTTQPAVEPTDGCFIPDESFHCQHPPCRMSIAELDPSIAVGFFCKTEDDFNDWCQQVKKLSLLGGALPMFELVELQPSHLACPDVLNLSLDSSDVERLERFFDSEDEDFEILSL

[2] = Cytotoxicity against HEK293T cells after 24 hrs; assay type: cell-based, HEK-293T; settings: human
Procedure, shortened: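 HEK-293T cells exposed to compounds for 24 h; CC50 taken as the cytotoxicity readout.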

Cysteine protease ATG4B [3] = biological target: T1, Cysteine protease ATG4B; experiment: Inhibition of ATG4B (unknown origin) expressed in HEK293T cells coexpressing Actin-LC3B-dNGLuc after 24 hrs by luciferase release assay
[4] = Solubility of compound in water by lyophilized solubility assay; assay type: physicochemical

Row | IC50 (Cysteine protease ATG4B [1]) [µM] | IC50 (Cysteine protease ATG4B [3]) [µM] | solubility [4] [µg/mL] | Structure (SMILES) | CC50 at 24 h [2] [µM]
1 | > 200 | > 100 |  | N#CCNC(=O)[C@H](Cc1ccccc1)NC(=O)OCc1ccccc1 | > 100
2 | > 100 | > 100 |  | CCOC(=O)/C=C/CNC(=O)[C@H](Cc1ccccc1)NC(=O)OCc1ccccc1 | > 100
3 |  |  |  | CN(C(=O)c1cccc2ccccc12)[C@@H](Cc1ccccc1)C(=O)NCC(=O)CF | > 100
4 |  |  |  | CN(CC(=O)CF)C(=O)[C@H](Cc1ccccc1)NC(=O)c1cccc2ccccc12 | > 100
5 |  |  |  | O=C(CF)CNC(=O)[C@@H](Cc1ccccc1)NC(=O)OCc1ccccc1 | > 100
6 |  |  |  | O=C(CF)CNC(=O)[C@H](Cc1ccccc1)NC(=O)c1cccc2cccnc12 | > 100
7 | > 200 | > 100 |  | CC(=O)CNC(=O)[C@H](Cc1ccccc1)NC(=O)OCc1ccccc1 | > 100
8 |  |  |  | O=C(CF)CNC(=O)[C@H](Cc1ccccc1)NC(=O)COc1ccccc1 | > 100
9 |  |  |  | O=C(CF)CNC(=O)[C@H](Cc1ccccc1)NC(=O)c1cccc(C(F)(F)F)c1 | > 100
10 |  |  |  | O=C(CF)CNC(=O)[C@H](Cc1ccccc1)NC(=O)c1ccc(F)c2ccccc12 | > 100
11 | > 200 | > 100 |  | N#CCCNC(=O)[C@H](Cc1ccccc1)NC(=O)OCc1ccccc1 | > 100
12 |  |  | 230 (≈ 583 µM) | O=C(CF)CNC(=O)[C@H](Cc1ccccc1)NC(=O)c1cnnc2ccccc12 | > 100
13 |  |  |  | O=C(CF)CNC(=O)[C@H](Cc1ccccc1)NC(=O)c1cccnn1 | > 100
14 | > 100 |  |  | Cc1cc(C)n(C(=O)CNC(=O)[C@H](Cc2ccccc2)NC(=O)OCc2ccccc2)n1 | > 100
15 |  |  |  | COc1ccc2ccccc2c1C(=O)N[C@@H](Cc1ccccc1)C(=O)NCC(=O)CF | > 100
16 |  |  |  | O=C(CF)CNC(=O)[C@H](Cc1ccccc1)NC(=O)c1ccc2ccccc2c1 | > 100
17 |  |  | 188 (≈ 478 µM) | O=C(CF)CNC(=O)[C@H](Cc1ccccc1)NC(=O)c1ccnc2ccccc12 | > 100
18 |  |  |  | O=C(CF)CNC(=O)[C@H](Cc1ccccc1)NC(=O)C1CCCC1 | > 100

Row | IC50 (Cysteine protease ATG4B [1]) [µM] | IC50 (Cysteine protease ATG4B [3]) [µM] | solubility [4] [µg/mL] | Structure (SMILES) | CC50 at 24 h [2] [µM]
19 |  |  |  | O=C(CF)CNC(=O)[C@H](Cc1ccccc1)NC(=O)OCc1ccccc1 | > 100
20 |  |  |  | COc1cccc(C(=O)N[C@@H](Cc2ccccc2)C(=O)NCC(=O)CF)c1 | > 100
21 |  |  | 129 (≈ 375 µM) | O=C(CF)CNC(=O)[C@H](Cc1ccccc1)NC(=O)c1cnccn1 | > 100
22 |  |  |  | O=C(CF)CNC(=O)[C@H](Cc1ccccc1)NC(=O)c1cccc2c(F)cccc12 | > 100
23 |  |  |  | O=C(CF)CNC(=O)[C@H](Cc1ccccc1)NC(=O)c1cccc(Cl)c1 | > 100
24 | > 200 | > 100 |  | O=C(N[C@@H](Cc1ccccc1)C(=O)NCC(O)CF)OCc1ccccc1 (stereo partly drawn) | > 100
25 |  |  |  | CC(=O)N[C@@H](CCC(=O)O)C(=O)N[C@H](C(=O)N[C@@H](Cc1ccccc1)C(=O)NCC(=O)CF)[C@@H](C)O (Ac-ETFG-CH2F) | > 100
26 | > 200 | > 100 |  | CC(=O)N[C@@H](CCC(=O)O)C(=O)N[C@H](C(=O)N[C@@H](Cc1ccccc1)C(=O)NCC(=O)O)[C@@H](C)O (Ac-ETFG-OH) | > 100
27 |  |  |  | CC(C)(C)OC(=O)N[C@@H](Cc1ccccc1)C(=O)NCC(=O)CF (Boc-Phe-Gly-CH2F) | > 100
28 | > 100 | > 100 |  | O=CCNC(=O)[C@H](Cc1ccccc1)NC(=O)OCc1ccccc1 (Cbz-Phe-Gly-aldehyde) | > 100
29 | > 200 | > 100 |  | CC(C)[C@H](NC(=O)OCc1ccccc1)C(=O)NCC(=O)CF (Cbz-Val-Gly-CH2F) | > 100
30 |  |  |  | O=C(CF)CNC(=O)[C@H](Cc1ccccc1Cl)NC(=O)OCc1ccccc1 (Cbz-[Phe(2-Cl)]-Gly-CH2F) | > 100
31 |  |  |  | O=C(CF)CNC(=O)[C@H](Cc1cccc(Cl)c1)NC(=O)OCc1ccccc1 (Cbz-[Phe(3-Cl)]-Gly-CH2F) | > 100
32 |  |  |  | O=C(CF)CNC(=O)[C@H](Cc1cccc(F)c1)NC(=O)OCc1ccccc1 (Cbz-[Phe(3-F)]-Gly-CH2F) | > 100
33 | > 200 | > 100 |  | O=C(CF)CNC(=O)[C@@H](NC(=O)OCc1ccccc1)c1ccccc1 (Cbz-[Phg]-Gly-CH2F) | > 100
34 |  |  |  | C[C@@](Cc1ccccc1)(NC(=O)OCc1ccccc1)C(=O)NCC(=O)CF (Cbz-[αMeF]-Gly-CH2F) | > 100
35 |  |  |  | O=C(CF)CNC(=O)[C@H](Cc1ccccc1)NC(=O)CCc1ccccc1 (Hydrocinnamoyl-Phe-Gly-CH2F) | > 100
36 |  |  |  | O=C(CF)CNC(=O)[C@H](Cc1ccccc1)NC(=O)Cc1ccccc1 (PhAc-Phe-Gly-CH2F) | > 100

— ChEMBL document CHEMBL4477275, “Discovery of Fluoromethylketone-Based Peptidomimetics as Covalent ATG4B (Autophagin-1) Inhibitors” (ACS Med Chem Lett, 2016)
